EBV LMP1 NFkB – EBV LMP1-driven NF-kappaB luciferase reporter inhibitors, primary screen, cell-based, luminescence, single point; LMP1-induced NF-kappaB luciferase reporter cells; inhibition, % at 12.5 µM; 350,000 compounds, 0.69% hits; in the data active means inhibition above about 41%;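 further: 0% = neutral control wells and 100% = reference inhibitor control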
NR2E3 ag-1 – inhibitors of NR2E3-RetCOR corepressor binding, primary screen, NR2E3 agonist project, biochemical, TR-FRET, GST-NR2E3, biotin-RetCOR; Photoreceptor-specific nuclear receptor (Homo sapiens), Q9Y5X4; 1536-well; inhibition of corepressor binding, % at 4.78 µM; 320,000 compounds, 0.12% hits; AID 2300, 2010;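 active means percent inhibition above the cutoff of mean plus 3 SD of all tested compounds, set per screening campaign, cut at about 20% in these data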;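 further: 0% = DMSO wells and 100% = biotin wells as full block of FRET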
Target sequence (Q9Y5X4 whole entry, looked up): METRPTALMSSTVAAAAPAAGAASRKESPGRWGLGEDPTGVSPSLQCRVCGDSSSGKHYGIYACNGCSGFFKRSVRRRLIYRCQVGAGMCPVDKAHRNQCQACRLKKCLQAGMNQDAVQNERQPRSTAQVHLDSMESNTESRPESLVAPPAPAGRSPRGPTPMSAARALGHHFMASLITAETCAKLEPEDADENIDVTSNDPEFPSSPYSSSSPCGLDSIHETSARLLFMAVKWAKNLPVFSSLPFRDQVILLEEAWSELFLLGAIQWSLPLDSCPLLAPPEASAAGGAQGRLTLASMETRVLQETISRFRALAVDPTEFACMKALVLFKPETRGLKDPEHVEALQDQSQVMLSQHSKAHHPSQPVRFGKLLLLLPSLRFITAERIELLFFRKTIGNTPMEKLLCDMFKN
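Material: NR2E3–RetCOR corepressor complex / Incubation: Compound–protein incubation for 5 h at 4 °C / Dosing: compound at 4.8 µM, single dose / Detection: time-resolved FRET / Benchmarks: high control biotin, low control 0.6% DMSO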
HIF act – HIF pathway transcriptional activators, primary screen, cell-based, U2OS HRE-luciferase, luminescence | U2OS HRE-luciferase reporter; normalized: DMSO 0%, desferrioxamine 100% | activation, % at 7.5 µM (by protocol) | 300,000 compounds, 0.32% hits;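 active means mean activation of at least 10% of the iron chelator positive control signal, with at least half of replicates also reaching 10%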
TROY signal inh – inhibitors of TROY-driven NF-kB signaling, primary screen, Q293 LMP1-TROYcd cells, NF-kB luciferase, uHTS | 360,000 compounds, 0.98% hits | inhibition, % at 10 µM | Q293 LMP1-TROYcd NF-kB luciferase reporter, 4 h | AID 1347056, 2019;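 active means compounds whose plate-normalised and pattern-corrected inhibition of the luciferase reporter signal at the single screening dose is 50% or more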
NR2E3 ag-2 – NR2E3 agonists in two-hybrid cells, primary screen, cell-based, luminescence, CHO-S, Gal4-NCOR/VP16-NR2E3 | Photoreceptor-specific nuclear receptor (Homo sapiens), Q9Y5X4 | luciferase | inhibition of corepressor binding, % at 3.98 µM | 360,000 compounds, 0.35% hits | AID 602229, 2012;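 active means inhibition above the mean of all tested compounds plus 3 SD, cut at about 70% in these data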;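 further: 0% = DMSO with NR2E3 transfected cells and 100% = cells lacking NR2E3 construct; higher means lower luciferase signal from less NR2E3 corepressor binding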
Starred values were filed as active, the others as inactive; . = no result given. Shown are actives, neighbours in structure and some others; about 2% of the full set was active somewhere.

SMILES | EBV LMP1 NFkB | NR2E3 ag-1 | HIF act | TROY signal inh | NR2E3 ag-2
O=C(c1cc(F)c(F)cc1Cl)N1CCN(S(=O)(=O)c2cccs2)CC1 | -1 | . | . | 7 | 10
Cc1ccc2cc(CCNS(=O)(=O)c3ccc(F)cc3)c(=O)[nH]c2c1C | 0 | 6 | 0 | 56* | -9
COc1ccc(NC(=O)CN2C(=O)NC(C)(C3CC3)C2=O)cc1S(=O)(=O)N1CCCCC1 (configuration not stated) | -2 | 2 | . | 5 | 7
CCc1ccc2oc(-c3cc(N)ccc3Cl)nc2c1 | -47 | -4 | 1 | 57* | -135
CN1C(=O)CCS(=O)(=O)C1c1ccc(Cl)c(Cl)c1 (configuration not stated) | -2 | . | . | -6 | -11
Cc1ccccc1C(=O)NNc1ccc([N+](=O)[O-])cc1 | -4 | 0 | 0 | -11 | -7
Cc1cc(N2C(=O)C(O)=C(C(=O)c3cc4ccccc4o3)C2c2ccc(OC(C)C)cc2)no1 (configuration not stated) | 6 | 11 | 3 | -10 | -55
Cc1cccc(-c2noc(CN(C)S(=O)(=O)c3cc(Cl)ccc3Cl)n2)c1 | -4 | 1 | 168* | -2 | -18
O=C(O)Cn1nc(C(F)(F)F)c2c1CCCC2 | -6 | -1 | 0 | -3 | -6
CN(C)CCN(Cc1ccc(Cl)cc1)c1ccccn1 | 52* | 4 | 0 | -3 | -20
Cc1ccc(NC2=C/C(=N/S(=O)(=O)c3cccs3)c3ccccc3C2=O)cc1C | -65 | 1 | 1 | -51 | -20
Cc1ccc(/C=C/C(=O)OCC(=O)NCc2cccs2)o1 | -7 | . | . | -3 | -26
CCc1nnc(NC(=O)c2ccc(S(=O)(=O)N3CCOCC3)cc2)s1 | 78* | 1 | 0 | -15 | -11
COc1cccc(-c2nc3n(n2)C(c2cccs2)C(C(=O)Nc2cccnc2)=C(C)N3)c1 (configuration not stated) | 50* | 4 | 0 | -11 | -23
COc1ccc2oc(=O)c(C(=O)NC3CCCCCC3)cc2c1 | -30 | 2 | 9.9* | -51 | 1
NC(=O)C1(N2CCCCC2)CCN(C(=O)c2ccc(-n3cnnn3)cc2)CC1 | 64* | -1 | -1 | -7 | -24
CCN1CCCC1CNC(=O)c1ccccc1Cl (configuration not stated) | 0 | 2 | 1 | -9 | 18
O=C(/C=C/c1ccccc1F)c1cccc([N+](=O)[O-])c1 | 45* | 5 | 0 | 18 | -1
OC(CNCC(c1ccc(Cl)cc1Cl)c1c[nH]c2ccccc12)c1ccccc1 (configuration not stated) | -37 | -4 | -1 | 79* | -12
O=C(CCN1C(=O)/C(=C/c2ccccc2Cl)SC1=S)Nc1ccccn1 | -2 | -2 | 0 | -19 | -24
CN(CCCS(=O)(=O)[O-])c1ccc(/C=C/c2ccc3ccccc3[n+]2C)cc1 | -3 | . | -29 | 2 | -7
Cc1nc(Nc2nc3ccccc3o2)nc2c1CCC2 | 57* | -2 | -1 | 32 | -102
CC1CCc2nc(NC(=O)c3ccco3)sc2C1 (configuration not stated) | 60* | 0 | -4 | 66* | -46
O=C(N/N=C(\CC(=O)c1cccs1)C(F)(F)F)c1cccnc1 | -1 | -3 | 0 | 17 | 27
COc1ccc(/C=N/Nc2nnc(C)n2N)cc1OC | 60* | 2 | 3 | 32 | -14
SMILES | EBV LMP1 NFkB | NR2E3 ag-1 | HIF act | TROY signal inh | NR2E3 ag-2
Cc1ccsc1/C=C1\SC(N)=NC1=O | 50* | -11 | 1 | -56 | -51
Cc1ccc(Nc2nc(-c3c(C)nc4ccccn34)cs2)cc1 | -2 | 3 | 0 | 59* | 42
O=C(Nc1cccc(NC(=O)c2cccnc2)c1)c1ccccc1 | 10 | 1 | 0 | -1 | -3
Cc1nc2ccccc2nc(C)c1=NOCc1cccc(Cl)c1 | -5 | -2 | 0 | -33 | -117
COc1ccc(C(C)=O)cc1COC(=O)CSCC(=O)Nc1ccc(C)cc1 | -9 | -3 | 0 | 7 | -12
O=C(COc1ccc2c(c1)CCC2)Nc1ccccn1 | -8 | 0 | -3 | 71* | -21
